Screening data deposited in PubChem BioAssay by Broad Institute.
The sample as a whole holds a higher share of hits than the screen did.
IDH1 R132H inh: blocks human IDH1 R132H reductase activity. O75874. inhibition, % at 10 µM. diaphorase/resazurin fluorescence, 60 min. 0.18% of 70,000 active; in the data active = inhibition above about 34%; inconclusive = no clear call, values can overlap the other calls; inactive = below about 11%;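 also: 0% = DMSO and 100% = no enzyme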
Target sequence (O75874 whole entry R132H): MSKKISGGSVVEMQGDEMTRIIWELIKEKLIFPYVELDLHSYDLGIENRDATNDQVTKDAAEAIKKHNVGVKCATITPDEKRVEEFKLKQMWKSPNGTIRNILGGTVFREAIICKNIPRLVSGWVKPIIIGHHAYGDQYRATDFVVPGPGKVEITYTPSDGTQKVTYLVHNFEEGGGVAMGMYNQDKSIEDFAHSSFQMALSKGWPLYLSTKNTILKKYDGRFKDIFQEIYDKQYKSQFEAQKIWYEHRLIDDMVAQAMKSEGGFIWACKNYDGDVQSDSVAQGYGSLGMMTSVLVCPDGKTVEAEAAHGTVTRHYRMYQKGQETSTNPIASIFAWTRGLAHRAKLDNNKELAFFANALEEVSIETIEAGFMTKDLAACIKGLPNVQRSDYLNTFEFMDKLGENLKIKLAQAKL
T cruzi growth-1: inhibitors of T. cruzi proliferation | T. cruzi beta-gal in NIH3T3, GalScreen luminescence, 90 h | inhibition, % at 8.34 µM | 5.9% of 77,000 active;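 active = mean inhibition above about 93%, with at least 55% of replicates each passing it, limit read from the data, passing the limit was not always enough; inconclusive = only one of those two conditions holds; inactive = neither condition holds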
KDM4C inh: inhibitors of human demethylase GASC-1 KDM4C; Q9H3R0; GST-KDM4C 2-372, H3K9me3 peptide, LANCE TR-FRET; inhibition, % at 12.5 µM; 0.15% of 96,000 active; AID 720574;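 active = mean replicate inhibition above about 25%, with at least 55% of replicates also reaching it, limit read from the data, passing the limit was not always enough; inconclusive = only one of those two conditions met; inactive = neither condition met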
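Material: GST-tagged GASC-1 (JMJD2C) catalytic fragment, aa 2-372 / Quantity: enzyme final amount 10 nM / Medium: HEPES buffer, pH 7.5, plus ascorbate / Doses: one test concentration per compound / Incubation: 30 min reaction, 60 min detection, RT / Measured by: LANCE TR-FRET / Read-out: inhibition from TR-FRET ratio decrease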
T cruzi growth-2: blocks T. cruzi growth in NIH3T3 host cells; shares compounds with T cruzi growth-1; 72% of 5,600 active; T. cruzi beta-gal in NIH3T3, GalScreen luminescence, 90 h; inhibition, % at 8.35 µM;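 active = mean replicate inhibition above about 95% and at least 55% of replicates individually reaching it, limit read from the data; inconclusive = only one of the two criteria is met; inactive = neither criterion is met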
T cruzi growth-3: inhibitors of T. cruzi proliferation | shares compounds with T cruzi growth-1 | T. cruzi beta-gal in NIH3T3, GalScreen luminescence, 90 h | inhibition, % at 2.09 µM | 21% of 5,600 active | AID 651740;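 active = mean inhibition above about 95%, with at least 55% of replicates also reaching it, limit read from the data; inconclusive = meets just one of the two conditions; inactive = meets neither condition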;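 also: plate controls were neutral control median for no effect and positive control median for full effect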
NIH3T3 tox: cytotoxicity in mouse NIH/3T3 fibroblasts; NIH/3T3 viability, CellTiter-Glo ATP luminescence, 90 h; shares compounds with T cruzi growth-1; 14% of 5,600 active; AID 651742; cytotoxicity (signal decrease), % at 8.35 µM;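 active = mean signal decrease across replicates above about 35% based on untreated-well scatter, with enough replicates individually passing, limit read from the data; inconclusive = no rule stated though some were filed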;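 also: 0% = median of neutral control wells and 100% = median of positive control wells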
3T3 cytotox 2: kills mouse NIH/3T3 fibroblasts; shares compounds with T cruzi growth-1; NIH/3T3 viability, CellTiter-Glo ATP luminescence, 90 h; inhibition, % at 24.9 µM; 56% of 5,600 active;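 active = mean loss of cell viability signal at or above a set limit, and enough replicates individually reaching it; inconclusive = meets only the mean limit or only the replicate share; inactive = meets neither condition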;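 also: 0% = median of neutral control wells and 100% = median of positive control wells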
Starred values were filed as active, the others as inactive; ? = inconclusive; . = no result shown.

SMILES | IDH1 R132H inh | T cruzi growth-1 | KDM4C inh | T cruzi growth-2 | T cruzi growth-3 | NIH3T3 tox | 3T3 cytotox 2
C[C@H]1CN([C@@H](C)CO)S(=O)(=O)c2ccc(C#CC3CCCC3)cc2O[C@@H]1CN(C)C(=O)Cc1ccncc1 | . | 122* | -4 | 105* | 94 | -1 | 101*
C[C@@H]1CCCCO[C@@H](CN(C)Cc2ccccc2)[C@H](C)CN([C@H](C)CO)C(=O)c2cc(NC(=O)Nc3ccc(F)cc3)ccc2O1 | 0 | 73 | -1 | . | . | . | .
COc1ccccc1C#Cc1ccc2c(c1)O[C@@H](CN(C)Cc1cccnc1)[C@H](C)CN([C@@H](C)CO)S2(=O)=O | . | . | -1 | . | . | . | .
COc1ccc(NC(=O)N2CCCCN3[C@H](CO)[C@H](c4ccc(-c5ccccc5C)cc4)[C@H]3C2)cc1 | . | 48 | -2 | . | . | . | .
C[C@H]1CN([C@@H](C)CO)C(=O)Cc2cc(NC(=O)CCCN(C)C)ccc2O[C@@H]1CN(C)C(=O)Nc1ccc2c(c1)OCO2 | 0 | ? | 4 | 17 | 26 | -11 | -2
Cc1noc(C)c1NC(=O)Nc1ccc2c(c1)C(=O)N(C)[C@H]1CC[C@H](CC(=O)N[C@@H]3CCN(Cc4ccccc4)C3)O[C@@H]1CO2 | . | 31 | -2 | . | . | . | .
C[C@H](CO)N1C[C@H](C)[C@H](CN(C)Cc2ccc(Cl)c(Cl)c2)OCCCC[C@H](C)Oc2ccc(NC(=O)Nc3ccccc3)cc2C1=O | -1 | 69 | 0 | . | . | . | .
O=C(N/N=C/c1cc(Br)cc([N+](=O)[O-])c1O)c1ccccn1 | 1 | . | . | . | . | . | .
OC[C@@H]1[C@H](c2ccc(C#Cc3ccccc3F)cc2)[C@H]2CN(CC3CCOCC3)CCCCN12 | . | 106* | -1 | 101* | 110* | 40* | 104*
COc1cccc(-c2ccc3c(c2)[C@@H]2[C@@H](CCN2S(=O)(=O)c2ccccc2OC)[C@H](CO)N3)c1 | . | 76 | -2 | . | . | . | .
COc1cccc(-c2ccc3c(c2)O[C@H](CN(C)C(=O)C2CCCCC2)[C@H](C)CN([C@H](C)CO)S3(=O)=O)c1 | . | 115* | 0 | 106* | 98* | 44* | 87*
Cc1ccc(NC(=O)COc2ccccc2Cl)c([N+](=O)[O-])c1 | 0 | . | . | . | . | . | .
C[C@@H]1CCCCO[C@H](CN(C)C(=O)Nc2ccccc2)[C@H](C)CN([C@@H](C)CO)C(=O)c2cc(NS(=O)(=O)c3ccc(Cl)cc3)ccc2O1 | 1 | ? | 1 | 101* | 77 | -2 | -4
Cc1ccc(S(=O)(=O)N(C)C[C@@H]2OCCCC[C@H](C)Oc3ccc(NC(=O)Cc4ccccc4)cc3C(=O)N([C@H](C)CO)C[C@H]2C)cc1 | . | 83 | -2 | . | . | . | .
C/C=C/c1ccc2c(c1)O[C@@H](CN(C)Cc1ccncc1)[C@H](C)CN([C@H](C)CO)S2(=O)=O | 43* | 102* | 17 | 99* | 104* | ? | 69*
COc1cccc(CN2CCCCN3[C@@H](CO)[C@@H](c4ccc(C#Cc5cccnc5)cc4)[C@@H]3C2)c1 | . | 118* | 0 | 104* | ? | 27 | 104*
CC(C)(O)CCC(=O)C(C)(O)C1C(O)CC2(C)C3CC=C4C(CC(OC5OC(CO)C(O)C(O)C5O)C(O)C4(C)C)C3(C)CCC12C (stereo not given) | 0 | . | . | . | . | . | .
COc1ccc(NC(=O)N(C)C[C@H]2Oc3cc(C#CCC(C)C)ccc3S(=O)(=O)N([C@@H](C)CO)C[C@H]2C)cc1 | -1 | 100* | . | 108* | 73 | -18 | 58*
Cc1ccccc1OCc1nn2c(COc3ccccc3)nnc2s1 | 0 | . | . | . | . | . | .
COc1cccc(-c2ccc3c(c2)[C@H]2[C@H](CCN2S(=O)(=O)c2ccccc2OC)[C@H](CO)N3)c1 | . | ? | 1 | 102* | 91 | -9 | -36
CCCCCCC/C=N/NC(=O)CCCCCCC(=O)OC | 0 | . | . | . | . | . | .
O=c1cc(-c2ccc(O)c(O)c2)oc2c(C3OC(CO)C(O)C(O)C3O)c(O)cc(O)c12 (stereo not given) | -1 | . | . | . | . | . | .
Cc1ccc2nc(-c3ccccn3)cc(C(=O)NCc3ccccn3)c2c1 | -1 | . | . | . | . | . | .
